Experimental data reported in ChEMBL document CHEMBL1137366, “Novel Schiff base copper complexes of quinoline-2 carboxaldehyde as proteasome inhibitors in human prostate cancer cells” (J Med Chem, 2006).
Activity calls are given as the source filed them. No cut-off for these calls is given here.

Key:
[1] = tested on: LNCaP; assay: Cytotoxicity against human LnCaP cell line by MTT assay after 72 hrs; type: functional, cell-based
Procedure, shortened: (§1)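 MTT growth-inhibition assay in prostate cancer cells. Cells were exposed to compounds for 72 h. IC50 was taken from the dose–response data.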

[2] = tested on: PC-3; assay: Cytotoxicity against human PC3 cell line by MTT assay after 72 hrs; type: functional, cell-based; conditions: PC-3, 72 h; procedure, shortened: as §1
[3] = tested on: LNCaP; assay: Induction of apoptosis in LnCaP cells measured by hydrogen peroxide assay; type: functional, cell-based; conditions: Homo sapiens
Procedure, shortened: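 LNCaP cells were treated for 24 h at 4, 7 and 10 µM. H2O2 was then measured with the Amplex Red hydrogen peroxide kit at time points from 1 to 6 h. Absorbance was normalized to control.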

[4] = target: T1, Proteasome Macropain subunit MB1 (Homo sapiens, UniProt P28074); assay: Inhibition of chymotrypsin-like activity of proteasome in intact LnCaP cells; type: cell-based
T1 sequence (P28074 whole entry): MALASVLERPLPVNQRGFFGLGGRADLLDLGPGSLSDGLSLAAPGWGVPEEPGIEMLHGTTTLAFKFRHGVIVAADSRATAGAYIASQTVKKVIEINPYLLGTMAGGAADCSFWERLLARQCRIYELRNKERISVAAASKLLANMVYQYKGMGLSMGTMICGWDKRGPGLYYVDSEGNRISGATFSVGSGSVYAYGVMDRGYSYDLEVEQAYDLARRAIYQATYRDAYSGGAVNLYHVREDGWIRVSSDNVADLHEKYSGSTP
Procedure, shortened: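 Intact LNCaP cells were treated, then whole-cell extracts were assayed for proteasome chymotrypsin-like activity. CuCl2 alone served as control. IC50 values were derived.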

[5] = tested on: LNCaP; assay: Inhibition in LnCaP cell line growth by ELISA apoptosis assay upto 20 uM; type: functional, cell-based; conditions: Homo sapiens
Procedure, shortened: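 Apoptotic cell death in LNCaP cells measured by histone/DNA ELISA. Cells were treated for 72 h at 10 and 20 µM and compared with a control.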

[6] = tested on: LNCaP; assay: Induction of apoptosis in LnCaP cells assessed as PARP cleavage by Western blot analysis; type: functional, cell-based; conditions: Homo sapiens

O=C(N/N=C/c1ccc2ccccc2n1)c1ccccc1
IC50 [1]: 20 µM
IC50 [2]: 25 µM

NC(=S)N/N=C/c1ccc2ccccc2n1
Activity [3]: inactive
IC50 [4]: ≥ 10 µM
IC50 [1]: 16 µM
Activity [5]: Dose-dependent effect
IC50 [2]: 21 µM
Activity [6]: Active

O=C(N/N=C/c1ccc2ccccc2n1)c1ccccc1O
IC50 [1]: 20 µM
IC50 [2]: 31 µM
